Measurements as given in ChEMBL document CHEMBL5150048, “Synthesis and Evaluation of Polymyxins Bearing Reductively Labile Disulfide-Linked Lipids” (J Med Chem, 2022).
Starred links: 1 amine or outer side, 2 acyl side, 3 side chain; linkers in the order of their positions; H or OH if unused. Positions of bridges follow the written chain, without caps; N, C: chain ends. Non-standard residues stand in square brackets, D forms with d. Residues, ends and D or L forms follow the SMILES beside them. *: point of attachment. X2 = CC(C)CCCCC[C@@H](N[*:1])C(=O)[*:2]; S(2-cyclohexylethyl) = C1CCC(CCS*)CC1; S(3-Cl-benzyl) = Clc1cccc(CS*)c1; X3 = c1ccc(Oc2ccc(CS*)cc2)cc1; X5 = c1ccc(-c2ccc(CS*)cc2)cc1; S(3-Methylbutyl) = CC(C)CCS*; X6 = c1ccc(-c2ccc(S*)cc2)cc1; Dab = NCC[C@H](N)C(=O)O; X1 = CC(C)CCCCS*; X4 = CCCCCCS*

Legend:
Acinetobacter baumannii = assay: Antibacterial activity against Acinetobacter baumannii ATCC 19606 assessed as inhibition of bacterial growth by CLSI based broth microdilution method; type: functional
Outline: (§1)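 Broth microdilution per CLSI. Colonies from overnight blood agar at 37 °C were grown in TSB to OD600 0.5. Compounds (6.4 mg/mL DMSO stock) were diluted serially in CAMHB (12.5 μg/mL Mg2+, 20 μg/mL Ca2+) in polypropylene plates and inoculated to a final 10^6 CFU/mL, then incubated at 37 °C under gas-permeable membrane. MIC is the lowest concentration without visible growth, from at least duplicate experiments.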

Erythrocyte = assay: Hemolytic activity in sheep erythrocytes at 128 ug/ml incubated for 1 hr by absorbance based analysis; type: toxicity, cell-based, Ovis aries; details: dose 128 µg/ml
Outline: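 Defibrinated sheep red cells were washed four times in PBS with 0.002% Tween20 and adjusted to A415 2.5–3.0. They were mixed 1:1 by volume with compound serial dilutions (128–4 μg/mL, before mixing) and shaken 1 h at 37 °C. After centrifugation, supernatant was diluted in PBS and read at 415 nm. Values were background-corrected and given as % of 0.1% Triton X-100 lysis, from triplicates.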

[1] = Stability of the compound in PBS assessed as drug degradation at 1 mg/ml incubated for 24 hrs in presence of 5 mM glutathione by RP-HPLC analysis; type: physicochemical; details: buffer
Outline: (§2)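 Compound (1 mg/mL stock) was mixed 1:9 by volume with PBS glutathione stock: 5.5 μM for the low-glutathione line (7), 5.5 mM for the high-glutathione line (8). Vials were N2-flushed and held in the HPLC autosampler at RT. Samples at 0, 1, 2, 3, 4, 8, 10 and 24 h were analysed by RP-HPLC, UV 214 nm, and quantified against an external calibration curve in PBS run in duplicate.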

[2] = Stability of the compound in PBS assessed as compound remaining at 1 mg/ml incubated for 24 hrs in presence of 5 uM glutathione by RP-HPLC analysis; type: physicochemical; details: PBS with 5 uM glutathione, read-out: Stability; outline: as §2
[3] = Cytotoxicity against human differentiated conditionally immortalized RPTEC cells assessed as reduction in cell viability incubated for 24 hrs by PrestoBlue reagent based assay; type: toxicity; details: read-out: TC50
Outline: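 ciPTEC (OAT-1) cells were seeded at 2.0 × 10^5 cells/mL in DMEM/F-12 with 10% FCS, insulin, transferrin, selenium, hydrocortisone, EGF and tri-iodothyronine. They were differentiated 24 h at 33 °C then 6 days at 37 °C, 5% CO2. Compounds serially diluted in serum-free medium were applied for 24 h at 37 °C, then 10% PrestoBlue in HBSS was added. Fluorescence (ex 530/em 590 nm) was background-corrected and normalized to untreated cells. TC50 came from nonlinear regression with bottom fixed at 0.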

Klebsiella pneumoniae = assay: Antibacterial activity against Klebsiella pneumoniae ATCC 13883 assessed as inhibition of bacterial growth by CLSI based broth microdilution method; type: functional; outline: as §1
Pseudomonas aeruginosa = assay: Antibacterial activity against Pseudomonas aeruginosa ATCC 27853 assessed as inhibition of bacterial growth by CLSI based broth microdilution method; type: functional; outline: as §1
[4] = Toxicity index, ratio of test compound TC50 to polymyxin B TC50 for cytotoxicity against human differentiated conditionally immortalized RPTEC cells incubated for 24 hrs by PrestoBlue reagent based assay; type: cell-based
Escherichia coli = assay: Antibacterial activity against Escherichia coli ATCC 25922 assessed as inhibition of bacterial growth by CLSI based broth microdilution method; type: functional; outline: as §1

CC(C)CCSSC[C@H](N)C(=O)N[C@H](C(=O)N[C@@H](CCN)C(=O)N[C@H]1CCNC(=O)[C@H]([C@@H](C)O)NC(=O)[C@H](CCN)NC(=O)[C@H](CCN)NC(=O)[C@H](CC(C)C)NC(=O)[C@@H](Cc2ccccc2)NC(=O)[C@H](CCN)NC1=O)[C@@H](C)O (H-C(S(3-Methylbutyl))T[Dab][Dab][Dab][dF]L[Dab][Dab]T; lactam 4-C)
MIC (Acinetobacter baumannii): > 32 µg/mL

CCCCCCSSC[C@H](N)C(=O)N[C@H](C(=O)N[C@@H](CCN)C(=O)N[C@H]1CCNC(=O)[C@H]([C@@H](C)O)NC(=O)[C@H](CCN)NC(=O)[C@H](CCN)NC(=O)[C@H](CC(C)C)NC(=O)[C@@H](Cc2ccccc2)NC(=O)[C@H](CCN)NC1=O)[C@@H](C)O (H-C(X4)T[Dab][Dab][Dab][dF]L[Dab][Dab]T; lactam 4-C)
MIC (Acinetobacter baumannii): > 32 µg/mL

CC(C)C[C@@H]1NC(=O)[C@@H](Cc2ccccc2)NC(=O)[C@H](CCN)NC(=O)[C@@H](NC(=O)[C@H](CCN)NC(=O)[C@@H](NC(=O)[C@H](CSSCCC2CCCCC2)NC(=O)CN)[C@@H](C)O)CCNC(=O)[C@H]([C@@H](C)O)NC(=O)[C@H](CCN)NC(=O)[C@H](CCN)NC1=O (H-GC(S(2-cyclohexylethyl))T[Dab][Dab][Dab][dF]L[Dab][Dab]T; lactam 5-C)
Activity (Erythrocyte): Non-Toxic
Stability [1]: Unstable
remaining at 24 h, 1 mg/ml [2]: 70%

CC(C)C[C@@H]1NC(=O)[C@@H](Cc2ccccc2)NC(=O)[C@H](CCN)NC(=O)[C@@H](NC(=O)[C@H](CCN)NC(=O)[C@@H](NC(=O)[C@H](CSSc2ccc(-c3ccccc3)cc2)NC(=O)CN)[C@@H](C)O)CCNC(=O)[C@H]([C@@H](C)O)NC(=O)[C@H](CCN)NC(=O)[C@H](CCN)NC1=O (H-GC(X6)T[Dab][Dab][Dab][dF]L[Dab][Dab]T; lactam 5-C)
Activity (Erythrocyte): Non-Toxic

CC(C)C[C@@H]1NC(=O)[C@@H](Cc2ccccc2)NC(=O)[C@H](CCN)NC(=O)[C@@H](NC(=O)[C@H](CCN)NC(=O)[C@@H](NC(=O)[C@@H](CSSCCC2CCCCC2)NC(=O)CN)[C@@H](C)O)CCNC(=O)[C@H]([C@@H](C)O)NC(=O)[C@H](CCN)NC(=O)[C@H](CCN)NC1=O (H-G[dC](S(2-cyclohexylethyl))T[Dab][Dab][Dab][dF]L[Dab][Dab]T; lactam 5-C)
Activity (Erythrocyte): Non-Toxic

CC(C)CCCCC[C@@H](N)C(=O)N[C@H](C(=O)N[C@@H](CCN)C(=O)N[C@H]1CCNC(=O)[C@H]([C@@H](C)O)NC(=O)[C@H](CCN)NC(=O)[C@H](CCN)NC(=O)[C@H](CC(C)C)NC(=O)[C@@H](Cc2ccccc2)NC(=O)[C@H](CCN)NC1=O)[C@@H](C)O (H-[X2]T[Dab][Dab][Dab][dF]L[Dab][Dab]T; lactam 4-C)
CC50 at 24 h [3]: 82 µM
Activity (Erythrocyte): Non-Toxic

CC(C)C[C@@H]1NC(=O)[C@@H](Cc2ccccc2)NC(=O)[C@H](CCN)NC(=O)[C@@H](NC(=O)[C@H](CCN)NC(=O)[C@@H](NC(=O)[C@H](N)CSSCCC2CCCCC2)[C@@H](C)O)CCNC(=O)[C@H]([C@@H](C)O)NC(=O)[C@H](CCN)NC(=O)[C@H](CCN)NC1=O (H-[dC](S(2-cyclohexylethyl))T[Dab][Dab][Dab][dF]L[Dab][Dab]T; lactam 4-C)
Activity (Erythrocyte): Non-Toxic

CC(C)C[C@@H]1NC(=O)[C@@H](Cc2ccccc2)NC(=O)[C@H](CCN)NC(=O)[C@@H](NC(=O)[C@H](CCN)NC(=O)[C@@H](NC(=O)[C@H](N)CSSCc2cccc(Cl)c2)[C@@H](C)O)CCNC(=O)[C@H]([C@@H](C)O)NC(=O)[C@H](CCN)NC(=O)[C@H](CCN)NC1=O (H-[dC](S(3-Cl-benzyl))T[Dab][Dab][Dab][dF]L[Dab][Dab]T; lactam 4-C)
Activity (Erythrocyte): Non-Toxic

CC(C)CCSSC[C@@H](N)C(=O)N[C@H](C(=O)N[C@@H](CCN)C(=O)N[C@H]1CCNC(=O)[C@H]([C@@H](C)O)NC(=O)[C@H](CCN)NC(=O)[C@H](CCN)NC(=O)[C@H](CC(C)C)NC(=O)[C@@H](Cc2ccccc2)NC(=O)[C@H](CCN)NC1=O)[C@@H](C)O (H-[dC](S(3-Methylbutyl))T[Dab][Dab][Dab][dF]L[Dab][Dab]T; lactam 4-C)
CC50 at 24 h [3]: 192 µM
Activity (Erythrocyte): Non-Toxic
Stability [1]: Unstable
remaining at 24 h, 1 mg/ml [2]: 70%

CC(C)CCCCSSC[C@@H](N)C(=O)N[C@H](C(=O)N[C@@H](CCN)C(=O)N[C@H]1CCNC(=O)[C@H]([C@@H](C)O)NC(=O)[C@H](CCN)NC(=O)[C@H](CCN)NC(=O)[C@H](CC(C)C)NC(=O)[C@@H](Cc2ccccc2)NC(=O)[C@H](CCN)NC1=O)[C@@H](C)O (H-[dC](X1)T[Dab][Dab][Dab][dF]L[Dab][Dab]T; lactam 4-C)
Activity (Erythrocyte): Non-Toxic

CC(C)C[C@@H]1NC(=O)[C@@H](Cc2ccccc2)NC(=O)[C@H](CCN)NC(=O)[C@@H](NC(=O)[C@H](CCN)NC(=O)[C@@H](NC(=O)[C@H](N)CSSCc2ccc(Oc3ccccc3)cc2)[C@@H](C)O)CCNC(=O)[C@H]([C@@H](C)O)NC(=O)[C@H](CCN)NC(=O)[C@H](CCN)NC1=O (H-[dC](X3)T[Dab][Dab][Dab][dF]L[Dab][Dab]T; lactam 4-C)
Activity (Erythrocyte): Non-Toxic

CCCCCCSSC[C@@H](N)C(=O)N[C@H](C(=O)N[C@@H](CCN)C(=O)N[C@H]1CCNC(=O)[C@H]([C@@H](C)O)NC(=O)[C@H](CCN)NC(=O)[C@H](CCN)NC(=O)[C@H](CC(C)C)NC(=O)[C@@H](Cc2ccccc2)NC(=O)[C@H](CCN)NC1=O)[C@@H](C)O (H-[dC](X4)T[Dab][Dab][Dab][dF]L[Dab][Dab]T; lactam 4-C)
Activity (Erythrocyte): Non-Toxic

CC(C)C[C@@H]1NC(=O)[C@@H](Cc2ccccc2)NC(=O)[C@H](CCN)NC(=O)[C@@H](NC(=O)[C@H](CCN)NC(=O)[C@@H](NC(=O)[C@H](N)CSSCc2ccc(-c3ccccc3)cc2)[C@@H](C)O)CCNC(=O)[C@H]([C@@H](C)O)NC(=O)[C@H](CCN)NC(=O)[C@H](CCN)NC1=O (H-[dC](X5)T[Dab][Dab][Dab][dF]L[Dab][Dab]T; lactam 4-C)
Activity (Erythrocyte): Non-Toxic

CC(C)C[C@@H]1NC(=O)[C@@H](Cc2ccccc2)NC(=O)[C@H](CCN)NC(=O)[C@@H](NC(=O)[C@H](CCN)NC(=O)[C@@H](N)[C@@H](C)O)CCNC(=O)[C@H]([C@@H](C)O)NC(=O)[C@H](CCN)NC(=O)[C@H](CCN)NC1=O [POLYMYXIN B NONAPEPTIDE] (H-T[Dab][Dab][Dab][dF]L[Dab][Dab]T; lactam 3-C)
MIC (Klebsiella pneumoniae): > 32 µg/mL
MIC (Pseudomonas aeruginosa): > 32 µg/mL
MIC (Acinetobacter baumannii): > 32 µg/mL
selectivity ratio at 24 h [4]: > 10
MIC (Escherichia coli): > 32 µg/mL

POLYMYXIN B [listing 1 of 2 here]
Activity (Erythrocyte): Non-Toxic

POLYMYXIN B [listing 2 of 2 here]
MIC (Klebsiella pneumoniae): 0.25 µg/mL
MIC (Pseudomonas aeruginosa): 1 µg/mL
MIC (Acinetobacter baumannii): 0.25 µg/mL
MIC (Escherichia coli): 1 µg/mL
